Values after ≈ are worked out from the molar mass of the structure shown.
System: Klebsiella pneumoniae
Test: Antimicrobial activity against CTX-M-2 producing Klebsiella pneumoniae with PFGE pulsotype A by Etest
Assay type: functional
Conditions: not given
In short: (§1)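 Clinical K. pneumoniae isolates from a neonatal ICU outbreak near São Paulo were typed by XbaI PFGE using Tenover criteria. Cultures were grown in LB broth at 37°C. Etest MICs followed the manufacturer's instructions, with cefotaxime and ceftazidime each tested with and without clavulanic acid.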

Compound | MIC [µg/mL]
CO/N=C(\C(=O)N[C@@H]1C(=O)N2C(C(=O)O)=C(COC(C)=O)CS[C@H]12)c1csc(N)n1 [CEFOTAXIME] | > 256

System: Klebsiella pneumoniae
Test: Antimicrobial activity against CTX-M-2 producing Klebsiella pneumoniae with PFGE pulsotype B by Etest
Assay type: functional
Conditions: not given
In short: as §1

Compound | MIC [µg/mL]
CO/N=C(\C(=O)N[C@@H]1C(=O)N2C(C(=O)O)=C(COC(C)=O)CS[C@H]12)c1csc(N)n1 [CEFOTAXIME] | > 256

System: Klebsiella pneumoniae
Test: Antimicrobial activity against CTX-M-59 producing Klebsiella pneumoniae with PFGE pulsotype C by Etest
Assay type: functional
Conditions: not given

Compound | MIC [µg/mL]
CO/N=C(\C(=O)N[C@@H]1C(=O)N2C(C(=O)O)=C(COC(C)=O)CS[C@H]12)c1csc(N)n1 [CEFOTAXIME] | > 256

System: Klebsiella pneumoniae
Test: Antimicrobial activity against SHV-5 producing Klebsiella pneumoniae with PFGE pulsotype D by Etest
Assay type: functional
Conditions: not given
In short: as §1

Compound | MIC [µg/mL]
CO/N=C(\C(=O)N[C@@H]1C(=O)N2C(C(=O)O)=C(COC(C)=O)CS[C@H]12)c1csc(N)n1 [CEFOTAXIME] | 48 (≈ 105 µM)

System: Klebsiella pneumoniae
Test: Antimicrobial activity against CTX-M-59 producing Klebsiella pneumoniae with PFGE pulsotype E by Etest
Assay type: functional
Conditions: not given

Compound | MIC [µg/mL]
CO/N=C(\C(=O)N[C@@H]1C(=O)N2C(C(=O)O)=C(COC(C)=O)CS[C@H]12)c1csc(N)n1 [CEFOTAXIME] | > 256

System: Klebsiella pneumoniae
Test: Antimicrobial activity against CTX-M-2 producing Klebsiella pneumoniae with PFGE pulsotype F by Etest
Assay type: functional
Conditions: not given

Compound | MIC [µg/mL]
CO/N=C(\C(=O)N[C@@H]1C(=O)N2C(C(=O)O)=C(COC(C)=O)CS[C@H]12)c1csc(N)n1 [CEFOTAXIME] | > 256

System: Klebsiella pneumoniae
Test: Antimicrobial activity against CTX-M-59 producing Klebsiella pneumoniae with PFGE pulsotype G by Etest
Assay type: functional
Conditions: not given
In short: as §1

Compound | MIC [µg/mL]
CO/N=C(\C(=O)N[C@@H]1C(=O)N2C(C(=O)O)=C(COC(C)=O)CS[C@H]12)c1csc(N)n1 [CEFOTAXIME] | > 256

System: Klebsiella pneumoniae
Test: Antimicrobial activity against CTX-M-2 producing Klebsiella pneumoniae with PFGE pulsotype H by Etest
Assay type: functional
Conditions: not given
In short: as §1

Compound | MIC [µg/mL]
CO/N=C(\C(=O)N[C@@H]1C(=O)N2C(C(=O)O)=C(COC(C)=O)CS[C@H]12)c1csc(N)n1 [CEFOTAXIME] | > 256

System: Klebsiella pneumoniae
Test: Antimicrobial activity against CTX-M-2 producing Klebsiella pneumoniae with PFGE pulsotype I by Etest
Assay type: functional
Conditions: not given

Compound | MIC [µg/mL]
CO/N=C(\C(=O)N[C@@H]1C(=O)N2C(C(=O)O)=C(COC(C)=O)CS[C@H]12)c1csc(N)n1 [CEFOTAXIME] | > 256

System: Klebsiella pneumoniae
Test: Antimicrobial activity against CTX-M-2 producing Klebsiella pneumoniae with PFGE pulsotype J by Etest
Assay type: functional
Conditions: not given

Compound | MIC [µg/mL]
CO/N=C(\C(=O)N[C@@H]1C(=O)N2C(C(=O)O)=C(COC(C)=O)CS[C@H]12)c1csc(N)n1 [CEFOTAXIME] | > 256

System: Escherichia coli
Test: Antimicrobial activity against Escherichia coli str. K-12 substr. DH10B harboring plasmid CTX-M-2
Assay type: functional
Conditions: K-12 DH10B
In short: (§2)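 blaCTX-M PCR products were cut with XbaI/BamHI and cloned into pBC-SK(−), then electroporated into E. coli DH10B. Transformants were selected on LB agar with ampicillin 50 μg/ml and chloramphenicol 30 μg/ml, and sequences were confirmed. These clones were used for β-lactam MICs, with and without clavulanic acid.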

Compound | MIC [µg/mL]
CO/N=C(\C(=O)N[C@@H]1C(=O)N2C(C(=O)O)=C(COC(C)=O)CS[C@H]12)c1csc(N)n1 [CEFOTAXIME] | 128 (≈ 281 µM)

System: Escherichia coli
Test: Antimicrobial activity against Escherichia coli str. K-12 substr. DH10B harboring plasmid CTX-M-2 in presence of clavulanic acid
Assay type: functional
Conditions: K-12 DH10B
In short: as §2

Compound | MIC [µg/mL]
CO/N=C(\C(=O)N[C@@H]1C(=O)N2C(C(=O)O)=C(COC(C)=O)CS[C@H]12)c1csc(N)n1 [CEFOTAXIME] | 0.094

System: Escherichia coli
Test: Antimicrobial activity against Escherichia coli str. K-12 substr. DH10B harboring plasmid CTX-M-59
Assay type: functional
Conditions: K-12 DH10B
In short: as §2

Compound | MIC [µg/mL]
CO/N=C(\C(=O)N[C@@H]1C(=O)N2C(C(=O)O)=C(COC(C)=O)CS[C@H]12)c1csc(N)n1 [CEFOTAXIME] | 96 (≈ 211 µM)

System: Escherichia coli
Test: Antimicrobial activity against Escherichia coli str. K-12 substr. DH10B harboring plasmid CTX-M-59 in presence of clavulanic acid
Assay type: functional
Conditions: K-12 DH10B
In short: as §2

Compound | MIC [µg/mL]
CO/N=C(\C(=O)N[C@@H]1C(=O)N2C(C(=O)O)=C(COC(C)=O)CS[C@H]12)c1csc(N)n1 [CEFOTAXIME] | 0.094

System: Klebsiella pneumoniae
Test: Antimicrobial activity against SHV-5 producing Klebsiella pneumoniae transconjugants/transformants with PFGE pulsotype D by Etest
Assay type: functional
Conditions: not given
In short: (§3)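 The recipient was E. coli XL1-Blue Rifr NAr. Plasmids moved by broth mating, with transconjugants selected on LB agar containing ampicillin, rifampin and nalidixic acid, each at 50 μg/ml. Where mating failed, alkaline-lysis plasmid extracts were electroporated and selected on ampicillin 50 μg/ml. β-lactam MICs were read by Etest, with and without clavulanic acid.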

Compound | MIC [µg/mL]
CO/N=C(\C(=O)N[C@@H]1C(=O)N2C(C(=O)O)=C(COC(C)=O)CS[C@H]12)c1csc(N)n1 [CEFOTAXIME] | 12 (≈ 26.3 µM)

System: Klebsiella pneumoniae
Test: Antimicrobial activity against CTX-M-2 and TEM-1 producing Klebsiella pneumoniae transconjugants/transformants with PFGE pulsotype B by Etest in presence of clavulanic acid
Assay type: functional
Conditions: not given
In short: as §3

Compound | MIC [µg/mL]
CO/N=C(\C(=O)N[C@@H]1C(=O)N2C(C(=O)O)=C(COC(C)=O)CS[C@H]12)c1csc(N)n1 [CEFOTAXIME] | 0.094

System: Klebsiella pneumoniae
Test: Antimicrobial activity against CTX-M-59 and TEM-1 producing Klebsiella pneumoniae transconjugants/transformants with PFGE pulsotype C by Etest in presence of clavulanic acid
Assay type: functional
Conditions: not given
In short: as §3

Compound | MIC [µg/mL]
CO/N=C(\C(=O)N[C@@H]1C(=O)N2C(C(=O)O)=C(COC(C)=O)CS[C@H]12)c1csc(N)n1 [CEFOTAXIME] | 0.19
